Experimental data as given in ChEMBL document CHEMBL1275584, “Genetically engineered lipopeptide antibiotics related to A54145 and daptomycin with improved properties” (Antimicrob Agents Chemother, 2010).
Values after ≈ are worked out from the molar mass of the structure shown.

Tests used:
Assay type in all cases: functional
[1] = tested on: Staphylococcus aureus; assay: Ratio of MIC for Staphylococcus aureus 42 in presence of 1% bovine pulmonary surfactant to MIC for Staphylococcus aureus 42 in absence of 1% bovine pulmonary surfactant
How it was run: (§1)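 Broth MIC in Mueller-Hinton broth with 50 mg/liter CaCl2, run with or without 1% bovine pulmonary surfactant, following CLSI methods. Colonies came from frozen stocks streaked on sheep-blood tryptic soy agar (37°C, ~24 h). Incubation was at 37°C with rotation at 200 rpm. The ratio is MIC with surfactant divided by MIC without.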

[2] = tested on: Staphylococcus aureus; assay: Antibacterial activity against Staphylococcus aureus 42 in absence of 1% bovine pulmonary surfactant by CLSI method; conditions: Staphylococcus aureus, 42, Pulmonary surfactant; how it was run: as §1
[3] = tested on: Staphylococcus aureus; assay: Antibacterial activity against Staphylococcus aureus 42 in presence of 1% bovine pulmonary surfactant by CLSI method; conditions: Staphylococcus aureus, 42, Pulmonary surfactant; how it was run: as §1

Row | MIC [2] [µg/mL] | MIC [3] [µg/mL] | Structure (SMILES) | Ratio [1]
1 | 1 (≈ 0.618 µM) | 16 | CC(C)CCCCCCCC(=O)N[C@@H](Cc1c[nH]c2ccccc12)C(=O)N[C@H](CC(N)=O)C(=O)N[C@@H](CC(=O)O)C(=O)N[C@@H]1C(=O)NCC(=O)N[C@@H](CCCN)C(=O)N[C@@H](CC(=O)O)C(=O)N[C@H](C)C(=O)N[C@@H](CC(=O)O)C(=O)NCC(=O)N[C@H](C)C(=O)N[C@@H]([C@H](C)CC(=O)O)C(=O)N[C@@H](CC(=O)c2ccccc2N)C(=O)O[C@H]1C | 16
2 | 0.5 (≈ 0.306 µM) | 64 | CC(C)CCCCCCCC(=O)N[C@@H](Cc1c[nH]c2ccccc12)C(=O)N[C@H](CC(N)=O)C(=O)N[C@@H](CC(=O)O)C(=O)N[C@@H]1C(=O)NCC(=O)N[C@@H](CCCN)C(=O)N[C@@H](CC(=O)O)C(=O)N[C@H](C)C(=O)N[C@@H](CC(=O)O)C(=O)NCC(=O)N[C@H](CO)C(=O)N[C@@H]([C@H](C)CC(=O)O)C(=O)N[C@@H](CC(=O)c2ccccc2N)C(=O)O[C@H]1C | 128
3 | 1 (≈ 0.613 µM) | 32 | CC(C)CCCCCCCC(=O)N[C@@H](Cc1c[nH]c2ccccc12)C(=O)N[C@H](CC(N)=O)C(=O)N[C@@H](CC(=O)O)C(=O)N[C@@H]1C(=O)NCC(=O)N[C@@H](CCCN)C(=O)N[C@@H](CC(=O)O)C(=O)N[C@H](C)C(=O)N[C@@H](CC(=O)O)C(=O)NCC(=O)N[C@H](CO)C(=O)N[C@@H]([C@H](C)CC(=O)O)C(=O)N[C@@H](Cc2c[nH]c3ccccc23)C(=O)O[C@H]1C | 32
4 | 2 (≈ 1.28 µM) | 8 | CC[C@H](C)[C@@H]1NC(=O)[C@H]([C@H](C)CC(=O)O)NC(=O)[C@@H](CO)NC(=O)CNC(=O)[C@H](CC(=O)O)NC(=O)[C@@H](C)NC(=O)[C@H](CC(=O)O)NC(=O)[C@H](CCCN)NC(=O)CNC(=O)[C@@H](NC(=O)[C@H](CC(=O)O)NC(=O)[C@@H](CC(N)=O)NC(=O)[C@H](Cc2c[nH]c3ccccc23)NC(=O)CCCCCCCC(C)C)[C@H](C)OC1=O | 4
5 | 4 (≈ 2.59 µM) | 8 | CC(C)CCCCCCCC(=O)N[C@@H](Cc1c[nH]c2ccccc12)C(=O)N[C@H](CC(N)=O)C(=O)N[C@@H](CC(=O)O)C(=O)N[C@@H]1C(=O)NCC(=O)N[C@@H](CCCN)C(=O)N[C@@H](CC(=O)O)C(=O)N[C@H](C)C(=O)N[C@@H](CC(=O)O)C(=O)NCC(=O)N[C@H](CO)C(=O)N[C@@H]([C@H](C)CC(=O)O)C(=O)N[C@@H](C(C)C)C(=O)O[C@H]1C | 2
6 | 8 (≈ 4.94 µM) | 16 | CC(C)CCCCCCCC(=O)N[C@@H](Cc1c[nH]c2ccccc12)C(=O)N[C@H](CC(N)=O)C(=O)N[C@@H](CC(=O)O)C(=O)N[C@@H]1C(=O)NCC(=O)N[C@@H](CCCN)C(=O)N[C@@H](CC(=O)O)C(=O)N[C@H](C)C(=O)N[C@@H](CC(=O)O)C(=O)NCC(=O)N[C@H](CO)C(=O)N[C@@H](CCC(=O)O)C(=O)N[C@@H](CC(=O)c2ccccc2N)C(=O)O[C@H]1C | 2
7 | 1 (≈ 0.602 µM) | 16 | CC(C)CCCCCCCC(=O)N[C@@H](Cc1c[nH]c2ccccc12)C(=O)N[C@H](CC(N)=O)C(=O)N[C@@H](CC(=O)O)C(=O)N[C@@H]1C(=O)NCC(=O)N[C@@H](CCCN)C(=O)N[C@@H](CC(=O)O)C(=O)N[C@H](C)C(=O)N[C@@H](CC(=O)O)C(=O)NCC(=O)N[C@H](CC(N)=O)C(=O)N[C@@H]([C@H](C)CC(=O)O)C(=O)N[C@@H](CC(=O)c2ccccc2N)C(=O)O[C@H]1C | 16
8 | 1 (≈ 0.582 µM) | 32 | CC(C)CCCCCCCC(=O)N[C@@H](Cc1c[nH]c2ccccc12)C(=O)N[C@H](CC(N)=O)C(=O)N[C@@H](CC(=O)O)C(=O)N[C@@H]1C(=O)NCC(=O)N[C@@H](CCCN)C(=O)N[C@@H](CC(=O)O)C(=O)N[C@H](CCCCN)C(=O)N[C@@H](CC(=O)O)C(=O)NCC(=O)N[C@H](CC(N)=O)C(=O)N[C@@H]([C@H](C)CC(=O)O)C(=O)N[C@@H](CC(=O)c2ccccc2N)C(=O)O[C@H]1C | 32
9 | 2 (≈ 1.22 µM) | 16 | CC[C@H](C)[C@@H]1NC(=O)[C@H]([C@H](C)CC(=O)O)NC(=O)[C@@H](CO)NC(=O)CNC(=O)[C@H]([C@H](OC)C(=O)O)NC(=O)[C@@H](CCCCN)NC(=O)[C@H](CC(=O)O)NC(=O)[C@H](C)NC(=O)CN(C)C(=O)[C@@H](NC(=O)[C@@H](NC(=O)[C@@H](CCC(=O)O)NC(=O)[C@H](Cc2c[nH]c3ccccc23)NC(=O)CCCCCCCC(C)C)[C@H](O)C(N)=O)[C@H](C)OC1=O | 8
10 | 1 (≈ 0.619 µM) | 32 | CC[C@H](C)[C@@H]1NC(=O)[C@H]([C@H](C)CC(=O)O)NC(=O)[C@@H](CC(N)=O)NC(=O)CNC(=O)[C@H]([C@H](OC)C(=O)O)NC(=O)[C@@H](C)NC(=O)[C@H](CC(=O)O)NC(=O)[C@H](C)NC(=O)CN(C)C(=O)[C@@H](NC(=O)[C@@H](NC(=O)[C@@H](CCC(=O)O)NC(=O)[C@H](Cc2c[nH]c3ccccc23)NC(=O)CCCCCCCC(C)C)[C@H](O)C(N)=O)[C@H](C)OC1=O | 32
11 | 8 (≈ 4.82 µM) | 64 | CC[C@H](C)[C@@H]1NC(=O)[C@H]([C@H](C)CC(=O)O)NC(=O)[C@@H](CC(N)=O)NC(=O)CNC(=O)[C@H]([C@H](OC)C(=O)O)NC(=O)[C@@H](CC(N)=O)NC(=O)[C@H](CC(=O)O)NC(=O)[C@H](C)NC(=O)CN(C)C(=O)[C@@H](NC(=O)[C@@H](NC(=O)[C@@H](CCC(=O)O)NC(=O)[C@H](Cc2c[nH]c3ccccc23)NC(=O)CCCCCCCC(C)C)[C@H](O)C(N)=O)[C@H](C)OC1=O | 8
12 | 2 (≈ 1.21 µM) | 16 | CC[C@H](C)[C@@H]1NC(=O)[C@H]([C@H](C)CC(=O)O)NC(=O)[C@@H](CC(N)=O)NC(=O)CNC(=O)[C@H]([C@H](OC)C(=O)O)NC(=O)[C@@H](CCCCN)NC(=O)[C@H](CC(=O)O)NC(=O)[C@H](C)NC(=O)CN(C)C(=O)[C@@H](NC(=O)[C@H](CC(N)=O)NC(=O)[C@@H](CCC(=O)O)NC(=O)[C@H](Cc2c[nH]c3ccccc23)NC(=O)CCCCCCCC(C)C)[C@H](C)OC1=O | 8
13 | 64 (≈ 39.2 µM) | 128 | CC[C@H](C)[C@@H]1NC(=O)[C@H](CCC(=O)O)NC(=O)[C@@H](CO)NC(=O)CNC(=O)[C@H]([C@H](OC)C(=O)O)NC(=O)[C@@H](CCCCN)NC(=O)[C@H](CC(=O)O)NC(=O)[C@H](C)NC(=O)CN(C)C(=O)[C@@H](NC(=O)[C@@H](NC(=O)[C@@H](CCC(=O)O)NC(=O)[C@H](Cc2c[nH]c3ccccc23)NC(=O)CCCCCCCC(C)C)[C@H](O)C(N)=O)[C@H](C)OC1=O | 2
14 | 8 (≈ 4.95 µM) | 8 | CC[C@H](C)[C@@H]1NC(=O)[C@H](CCC(=O)O)NC(=O)[C@@H](CC(N)=O)NC(=O)CNC(=O)[C@H]([C@H](OC)C(=O)O)NC(=O)[C@@H](CO)NC(=O)[C@H](CC(=O)O)NC(=O)[C@H](C)NC(=O)CN(C)C(=O)[C@@H](NC(=O)[C@@H](NC(=O)[C@@H](CCC(=O)O)NC(=O)[C@H](Cc2c[nH]c3ccccc23)NC(=O)CCCCCCCC(C)C)[C@H](O)C(N)=O)[C@H](C)OC1=O | 1
15 | 16 (≈ 9.73 µM) | 16 | CC[C@H](C)[C@@H]1NC(=O)[C@H](CCC(=O)O)NC(=O)[C@@H](CC(N)=O)NC(=O)CNC(=O)[C@H]([C@H](OC)C(=O)O)NC(=O)[C@@H](CC(N)=O)NC(=O)[C@H](CC(=O)O)NC(=O)[C@H](C)NC(=O)CN(C)C(=O)[C@@H](NC(=O)[C@@H](NC(=O)[C@@H](CCC(=O)O)NC(=O)[C@H](Cc2c[nH]c3ccccc23)NC(=O)CCCCCCCC(C)C)[C@H](O)C(N)=O)[C@H](C)OC1=O | 1
16 | 8 (≈ 4.95 µM) | 16 | CC[C@H](C)[C@@H]1NC(=O)[C@H](CCC(=O)O)NC(=O)[C@@H](C)NC(=O)CNC(=O)[C@H]([C@H](OC)C(=O)O)NC(=O)[C@@H](CCCCN)NC(=O)[C@H](CC(=O)O)NC(=O)[C@H](C)NC(=O)CN(C)C(=O)[C@@H](NC(=O)[C@@H](NC(=O)[C@@H](CCC(=O)O)NC(=O)[C@H](Cc2c[nH]c3ccccc23)NC(=O)CCCCCCCC(C)C)[C@H](O)C(N)=O)[C@H](C)OC1=O | 2
17 | 4 (≈ 2.5 µM) | 8 | CC[C@H](C)[C@@H]1NC(=O)[C@H](CCC(=O)O)NC(=O)[C@@H](CC(N)=O)NC(=O)CNC(=O)[C@H]([C@H](OC)C(=O)O)NC(=O)[C@@H](C)NC(=O)[C@H](CC(=O)O)NC(=O)[C@H](C)NC(=O)CN(C)C(=O)[C@@H](NC(=O)[C@@H](NC(=O)[C@@H](CCC(=O)O)NC(=O)[C@H](Cc2c[nH]c3ccccc23)NC(=O)CCCCCCCC(C)C)[C@H](O)C(N)=O)[C@H](C)OC1=O | 2
